Screening data (PubChem BioAssay)
PAD4 FP inh = blocks human protein arginine deiminase 4; Q9UM07; recombinant PAD4, RCA probe fluorescence polarization; inhibition, % at 6.36 µM; hit rate 0.41% among 330,000; AID 485272;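 active = percent inhibition above a cutoff equal to the mean of all tested compounds plus 3 SD, cut at about 15% in these data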
Apaf1 inhib = human Apaf-1 inhibition; O14727; reconstituted apoptosome caspase-3 activity, DEVD-Rh110 fluorescence; inhibition, % at 20 µM; hit rate 0.71% among 330,000; active = inhibition of at least 40% at 20 µM
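Assay system – apoptosome proteins · Medium – Hepes buffer, pH 7.5 · Also added – cytochrome c with DEVD-Rh110 · Timing – 30 min compound preincubation, 50 min activation, room temperature · Detection – Rh110 fluorescence, excitation 480 nm, emission 540 nm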
TCR CD3 inh = blocks the human TCR-CD3 interaction | TAMRA-labeled TCR probe fluorescence, biochemical | inhibition, % at 9.4 µM | hit rate 0.37% among 360,000 | AID 651800;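 also: recombinant mutant TCR 2C K166C tagged with TAMRA read by polarization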
SIAE primary = inhibitors of human sialic acid acetylesterase SIAE. SIAE FP-Rh probe binding, fluorescence polarization. inhibition, % at 9.66 µM. hit rate 0.69% among 370,000;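 active = inhibition above a cutoff: mean of compounds within the control limits plus 3 SD of those, cut at about 17% in these data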
GSTO1 inh = blocks human GSTO1 in RBBP9 counter-screen. hit rate 1.1% among 300,000. P78417. inhibition, % at 5.96 µM. recombinant GSTO1, activity-based probe fluorescence polarization;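 active = inhibition above the campaign mean inhibition plus 3 SD, cut at about 35% in these data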
Target sequence (P78417 whole entry, looked up): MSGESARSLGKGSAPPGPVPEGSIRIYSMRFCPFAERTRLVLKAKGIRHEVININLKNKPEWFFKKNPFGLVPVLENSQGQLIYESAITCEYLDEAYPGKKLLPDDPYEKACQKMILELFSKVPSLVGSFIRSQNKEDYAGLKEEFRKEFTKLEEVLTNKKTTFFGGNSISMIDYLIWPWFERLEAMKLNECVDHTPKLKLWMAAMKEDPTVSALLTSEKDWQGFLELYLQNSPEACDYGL
TDP2 absorb = blocks human TDP2 phosphodiesterase activity; inhibition, % at 12.8 µM; recombinant TDP2, T5PNP hydrolysis, p-nitrophenol absorbance 415 nm; hit rate 0.34% among 370,000;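 active = inhibition above the mean of all tested compounds plus 3 SD, set per campaign, cut at about 25% in these data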
Target sequence (O95551 whole entry, looked up): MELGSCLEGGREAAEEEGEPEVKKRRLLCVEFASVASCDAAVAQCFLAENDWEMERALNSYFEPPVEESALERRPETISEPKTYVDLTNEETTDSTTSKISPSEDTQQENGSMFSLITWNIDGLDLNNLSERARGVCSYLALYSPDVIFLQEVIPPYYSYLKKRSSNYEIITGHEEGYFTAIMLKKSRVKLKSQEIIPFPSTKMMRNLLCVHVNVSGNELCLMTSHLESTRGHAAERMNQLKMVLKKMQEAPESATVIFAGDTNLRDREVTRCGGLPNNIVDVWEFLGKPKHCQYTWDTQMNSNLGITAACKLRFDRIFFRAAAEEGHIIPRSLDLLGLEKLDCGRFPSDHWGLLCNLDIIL
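Evaluation: % inhibition relative to enzyme-containing and enzyme-free wells. Material: recombinant human TDP2. Benchmarks: enzyme-free and DMSO wells. Timing: enzyme reaction with compound for 2 h at 37 °C. Compound dosing: 12.8 µM only. Measured by: p-Nitrophenol epi absorbance. Reagent: T5PNP substrate at 5 mM, a TopII-DNA adduct mimic. Replication: single well per compound.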
BSA TAMRA ctr = counter-screen for TCR-CD3 interaction inhibitors: BSA probe; shares compounds with TCR CD3 inh; TAMRA-labeled BSA probe fluorescence counterscreen; inhibition, % at 9.4 µM; hit rate 10% among 1,200; in the data active = inhibition above about 23%
TCR-CD3 inh conf = TCR-CD3 interaction inhibition, confirmation | shares compounds with TCR CD3 inh | TAMRA-labeled TCR probe fluorescence binding assay | inhibition, % at 9.4 µM | hit rate 48% among 1,200
Of the large screens only hits and unclear results are named; the others gave an inactive call (follow-up assays come after a bar, where shown). Compounds with a hit are over-represented: about 2.4% of the library has one in this group of screens. Rule as the data show it, unless noted: active = inhibition above about 19%; inactive = the rest.

COc1ccccc1NC(=O)c1c(Nc2ccccc2C)sc(C(=O)Nc2cccc(Cl)c2)c1N	TCR CD3 inh 21 | BSA TAMRA ctr inactive | TCR-CD3 inh conf inactive
C/C(=N\OCc1nc2ccccc2c(=O)n1/N=C/c1cc(C)cc([N+](=O)[O-])c1O)c1ccccc1	TCR CD3 inh 39 | BSA TAMRA ctr inactive | TCR-CD3 inh conf 50
CCC(Sc1nc(C)cc(C)n1)C(=O)Nc1cc(C)on1 (stereo not given)	none
CC(=O)NCCC(=O)Nc1ccc(C(N)=O)cc1	none
O=c1cc(-c2ccc(O)c(O)c2)oc2ccc3ccccc3c12	TCR CD3 inh 56 (no result: PAD4 FP inh, GSTO1 inh) | BSA TAMRA ctr inactive | TCR-CD3 inh conf 48
CCOC(=O)c1ccc(NC(=O)Nc2ccc(OC)c(OC)c2)cc1	none
CCCCCC(=O)Nc1nc(C)c(-c2csc(Nc3cc(OC)ccc3OC)n2)s1	none
C[C@@H](C(=O)NC1CCN(Cc2ccccc2)CC1)N1C(=O)N2CCc3c([nH]c4ccccc34)[C@@]2(C)C1=O	none
NC(=O)c1ccc[n+](Cc2ccc(-c3ccccc3)cc2)c1	none
NC1=NN(c2ccccc2)C(=O)C1	none (no result: PAD4 FP inh, Apaf1 inhib, GSTO1 inh)
CCOc1ccccc1NC(=O)C(=O)N/N=C/c1cc(Br)ccc1O	TCR CD3 inh 28 | BSA TAMRA ctr inactive | TCR-CD3 inh conf 21
NC(=O)CSc1nnc2ccc(-c3ccco3)nn12	none
O=C(N/N=C/c1c(O)ccc2ccccc12)c1ccc[n+](CCO)c1	TCR CD3 inh 26, GSTO1 inh 44 | BSA TAMRA ctr inactive | TCR-CD3 inh conf inactive
Cc1ccc(NC(=O)CN2C(=O)N/C(=C/c3cc(C)n(-c4ccc(C(=O)O)cc4)c3C)C2=O)cc1	none (no result: PAD4 FP inh, Apaf1 inhib, GSTO1 inh)
O=C(C1CCC(CNS(=O)(=O)c2cccc3cccnc23)CC1)N1CCc2ccccc21 (stereo not given)	none
O=C1CC(N(CCc2ccccc2)C(=S)Nc2ccccc2)C(=O)N1c1ccc(Br)cc1 (stereo not given)	TCR CD3 inh 24 | BSA TAMRA ctr inactive | TCR-CD3 inh conf inactive
Cn1ccc2c(N3CCCCCC3)cc3c(c21)C1CCC3O1 (stereo not given)	TCR CD3 inh 22 (no result: PAD4 FP inh, Apaf1 inhib, GSTO1 inh) | BSA TAMRA ctr inactive | TCR-CD3 inh conf inactive
O=C(N/N=C/c1c(O)ccc2ccccc12)c1ccc(Br)o1	TCR CD3 inh 26 | BSA TAMRA ctr inactive | TCR-CD3 inh conf 22
S=c1[nH]nc(-c2cc(-c3ccccn3)nc3ccccc23)o1	TCR CD3 inh 33 | BSA TAMRA ctr inactive | TCR-CD3 inh conf inactive
CC(=O)N1N=C(c2ccco2)CC1c1cccs1 (stereo not given)	none
Oc1ccc2oc3c(c2c1/C=N/n1cnnc1)CCCC3	none
NS(=O)(=O)c1cc(C(=O)NC2CCSc3ccccc32)ccc1Cl (stereo not given)	TCR CD3 inh 40, TDP2 absorb 73 | BSA TAMRA ctr inactive | TCR-CD3 inh conf 36
Cc1ccc(NC(=O)Nc2cccc(C)n2)c(C)c1	none
CC(Oc1ccccc1Cl)C(=O)N1CCCN(C)CC1 (stereo not given)	none
O=C(CCCN1C(=O)/C(=C/c2cccs2)SC1=S)NNC(=O)c1ccccc1O	TCR CD3 inh 31 | BSA TAMRA ctr inactive | TCR-CD3 inh conf 31
Cc1ccc2c(=O)cc(C(F)F)oc2c1	TCR CD3 inh 23 | BSA TAMRA ctr inactive | TCR-CD3 inh conf inactive
Cc1ccc(NC(=O)CCC(=O)c2ccccc2)cc1	none (no result: PAD4 FP inh, Apaf1 inhib, GSTO1 inh)
Cc1ccc(NC(=O)CCSCCC(=O)Nc2ccc(C)c(C)c2)cc1C	none
N#CC(Cc1cccc(CC(C#N)(c2ccccc2)c2ccccc2)c1)(c1ccccc1)c1ccccc1	none
COC(=O)c1ccccc1NC(=S)NC(=O)c1ccc2c(c1)OCO2	TCR CD3 inh 45 (no result: PAD4 FP inh, GSTO1 inh) | BSA TAMRA ctr inactive | TCR-CD3 inh conf inactive
O=C(NCCNC(=O)c1ccccc1O)c1ccccc1O	none
Cc1c[nH]c2cccc(OCC(O)CNC(C)(C)C)c12 (stereo not given)	none
CCOC(=O)CC1=NN(c2ccccc2)C(=O)/C1=C\c1ccc(OC)cc1OC	none
O=C(COC(=O)c1ccc(S(=O)(=O)NCc2ccco2)cc1)NCC1CCCCC1	none
O=C(Nc1ccc2nc(C3CC3)n(Cc3ccccc3)c(=O)c2c1)C1CC1	none
C=CCn1c(O)c(N=NC(=O)CNC(=O)/C=C/c2ccco2)c2ccccc21	TCR CD3 inh 23 | BSA TAMRA ctr inactive | TCR-CD3 inh conf 20
COc1cc(OC)c(N(C)S(=O)(=O)c2cccc(C(=O)Nc3nnc(C4CC4)s3)c2)cc1Cl	TCR CD3 inh 21 | BSA TAMRA ctr inactive | TCR-CD3 inh conf inactive
O=C(CC1CCCC1)NNC(=O)c1ccccc1O	TCR CD3 inh 29 (no result: PAD4 FP inh, Apaf1 inhib, GSTO1 inh) | BSA TAMRA ctr inactive | TCR-CD3 inh conf 23
Cc1ccc(S(=O)(=O)N/N=C/c2ccccc2O)cc1[N+](=O)[O-]	none
Cc1ccc(NS(=O)(=O)c2ccc(Cl)c(C(=O)Nc3ccccc3-c3nc4ccccc4[nH]3)c2)cc1C	TCR CD3 inh 78 | BSA TAMRA ctr inactive | TCR-CD3 inh conf 37
OC[C@@H](O)C(O)[C@@H](O)CO (stereo not given in full)	TCR CD3 inh 47 (no result: PAD4 FP inh, Apaf1 inhib, GSTO1 inh) | BSA TAMRA ctr inactive | TCR-CD3 inh conf inactive
CCOC(=O)c1sc(=NC(=O)C2CC2)n(C)c1C	none
C#CCOc1ccc(/C=C2/C(=O)N(c3ccc(S(N)(=O)=O)cc3)N=C2C)cc1OC	none (no result: PAD4 FP inh, Apaf1 inhib, GSTO1 inh)
O=C(CCNC(=O)c1ccccc1Cl)NNC(=O)c1ccccc1O	TCR CD3 inh 23 | BSA TAMRA ctr inactive | TCR-CD3 inh conf inactive
CCOC(=O)C1=C(C)N(CCCC(=O)O)C(=O)NC1c1ccccc1OS(=O)(=O)c1ccccc1[N+](=O)[O-] (stereo not given)	none
COc1ccc(/C=C2\SC(=S)N(CCCC(=O)NNC(=O)c3ccccc3O)C2=O)cc1	TCR CD3 inh 31 | BSA TAMRA ctr inactive | TCR-CD3 inh conf 22
O=c1c(OC2OC(CO)C(O)C(O)C2OC2OC(CO)C(O)C(O)C2O)c(-c2ccc(O)cc2)oc2cc(O)cc(O)c12 (stereo not given)	TCR CD3 inh 23 | BSA TAMRA ctr inactive | TCR-CD3 inh conf inactive
O=c1c2ccccc2nc(COc2ccccc2)n1/N=C/c1ccc(O)cc1O	TCR CD3 inh 21 | BSA TAMRA ctr inactive | TCR-CD3 inh conf 21
CCOc1cc(CNc2ccc(N3CCOCC3)cc2)cc(Br)c1OCC	none
COc1cccc(/C=C2\SC(=S)N(CCC(=O)NNC(=O)c3ccccc3OC)C2=O)c1	TCR CD3 inh 41 | BSA TAMRA ctr inactive | TCR-CD3 inh conf 22
O=C(CCC(=O)N(CC(=O)NC1CCCC1)c1ccc(F)cc1)Nc1nccs1	none
CNC(=S)NC(CC(=O)OC)c1ccc2c(c1)OCO2 (stereo not given)	none
COC(=O)c1sccc1NC(=O)Nc1ccc(Cl)c(Cl)c1	TCR CD3 inh 34 | BSA TAMRA ctr inactive | TCR-CD3 inh conf inactive
